Source: ChEMBL document CHEMBL3351863, “Optimization of 2-phenyl-pyrimidine-4-carboxamides towards potent, orally bioavailable and selective P2Y(12) antagonists for inhibition of platelet aggregation” (Bioorg Med Chem Lett, 2014)

Assays:
[1] = Solubility in basic pH; assay type: physicochemical
Cytochrome P450 3A4 [2] = biological target: T1, Cytochrome P450 3A4 (Homo sapiens, UniProt P08684); assay: Inhibition of CYP3A4 in human liver microsomes assessed as reduction in midazolam 1'-hydroxylation; assay type: ADME
Liver microsome [3] = assay: Metabolic stability assay in human liver microsomes assessed as parent drug disappearance at 1 uM after 20 mins by HPLC and mass spectrometry method; assay type: ADME
Cytochrome P450 2C9 = Cytochrome P450 2C9 (Homo sapiens, UniProt P11712); assay: Inhibition of CYP2C9 in human liver microsomes assessed as reduction in diclofenac 4'-hydroxylation; assay type: ADME
P2Y purinoceptor 12 = P2Y purinoceptor 12 (Homo sapiens, UniProt Q9H244); assay: Displacement of [3H]-2-methyl-thio-adenosine 5'-diphosphate from human recombinant P2Y12 expressed in CHO cell membranes by scintillation counting method
How it was run: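 CHO cells expressing recombinant P2Y₁₂ receptors, incubated with tritium-labeled 2-methyl-thio-adenosine 5'-diphosphate plus test compound; IC₅₀ from displacement curves, each point in triplicate; reference compound run with every compound set, and set re-analyzed if its IC₅₀ fell outside pre-set 95% confidence interval.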

Cytochrome P450 3A4 [4] = biological target: T1, Cytochrome P450 3A4; assay: Inhibition of CYP3A4 in human liver microsomes assessed as reduction in testosterone 6beta-hydroxylation; assay type: ADME
Liver microsome [5] = assay: Metabolic stability assay in rat liver microsomes assessed as parent drug disappearance at 1 uM after 20 mins by HPLC and mass spectrometry method; assay type: ADME
Cytochrome P450 2D6 = Cytochrome P450 2D6 (Homo sapiens, UniProt P10635); assay: Inhibition of CYP2D6 in human liver microsomes assessed as reduction in dextromethorphan-O demethylation; assay type: ADME
Platelet [6] = assay: Inhibition of ADP-induced platelet aggregation in human platelet rich plasma assessed as remaining activity at 500 nM by in-vitro light transmission aggregometry assay; assay type: functional
How it was run: (§1)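 Light transmission aggregometry in human platelet-rich plasma; compound incubated, aggregation triggered with 3 µM ADP; remaining activity (RA) recorded at a single compound level (1000, 500 or 100 nM).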

[7] = biological target: Voltage-gated inwardly rectifying potassium channel KCNH2 (Homo sapiens, UniProt Q12809); assay: Inhibition of human ERG expressed in HEK cells by patch-clamp assay; assay type: cell-based; conditions: hek293
[8] = Solubility in neutral pH; assay type: physicochemical
Platelet [9] = assay: Inhibition of ADP-induced platelet aggregation in human platelet rich plasma assessed as remaining activity at 1000 nM by in-vitro light transmission aggregometry assay; assay type: functional; how it was run: as §1
[10] = Potency shift, ratio of IC50 for inhibition of ADP-induced platelet aggregation in human platelet rich plasma to IC50 for displacement of [3H]-2-methyl-thio-adenosine 5'-diphosphate from human recombinant P2Y12 expressed in CHO cell membranes
Platelet [11] = assay: Inhibition of ADP-induced platelet aggregation in human platelet rich plasma by in-vitro light transmission aggregometry assay; assay type: functional
How it was run: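 Human platelet-rich plasma incubated with compound, aggregation induced by 3 µM ADP and read by light transmission aggregometry; IC₅₀ derived from concentration–response curve.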

Platelet [12] = assay: Inhibition of ADP-induced platelet aggregation in human platelet rich plasma assessed as remaining activity at 100 nM by in-vitro light transmission aggregometry assay; assay type: functional; how it was run: as §1
[13] = Protein binding in human plasma; assay type: ADME, cell-free; conditions: read-out: PPB (converted)

Sequence of Voltage-gated inwardly rectifying potassium channel KCNH2 (Q12809 whole entry): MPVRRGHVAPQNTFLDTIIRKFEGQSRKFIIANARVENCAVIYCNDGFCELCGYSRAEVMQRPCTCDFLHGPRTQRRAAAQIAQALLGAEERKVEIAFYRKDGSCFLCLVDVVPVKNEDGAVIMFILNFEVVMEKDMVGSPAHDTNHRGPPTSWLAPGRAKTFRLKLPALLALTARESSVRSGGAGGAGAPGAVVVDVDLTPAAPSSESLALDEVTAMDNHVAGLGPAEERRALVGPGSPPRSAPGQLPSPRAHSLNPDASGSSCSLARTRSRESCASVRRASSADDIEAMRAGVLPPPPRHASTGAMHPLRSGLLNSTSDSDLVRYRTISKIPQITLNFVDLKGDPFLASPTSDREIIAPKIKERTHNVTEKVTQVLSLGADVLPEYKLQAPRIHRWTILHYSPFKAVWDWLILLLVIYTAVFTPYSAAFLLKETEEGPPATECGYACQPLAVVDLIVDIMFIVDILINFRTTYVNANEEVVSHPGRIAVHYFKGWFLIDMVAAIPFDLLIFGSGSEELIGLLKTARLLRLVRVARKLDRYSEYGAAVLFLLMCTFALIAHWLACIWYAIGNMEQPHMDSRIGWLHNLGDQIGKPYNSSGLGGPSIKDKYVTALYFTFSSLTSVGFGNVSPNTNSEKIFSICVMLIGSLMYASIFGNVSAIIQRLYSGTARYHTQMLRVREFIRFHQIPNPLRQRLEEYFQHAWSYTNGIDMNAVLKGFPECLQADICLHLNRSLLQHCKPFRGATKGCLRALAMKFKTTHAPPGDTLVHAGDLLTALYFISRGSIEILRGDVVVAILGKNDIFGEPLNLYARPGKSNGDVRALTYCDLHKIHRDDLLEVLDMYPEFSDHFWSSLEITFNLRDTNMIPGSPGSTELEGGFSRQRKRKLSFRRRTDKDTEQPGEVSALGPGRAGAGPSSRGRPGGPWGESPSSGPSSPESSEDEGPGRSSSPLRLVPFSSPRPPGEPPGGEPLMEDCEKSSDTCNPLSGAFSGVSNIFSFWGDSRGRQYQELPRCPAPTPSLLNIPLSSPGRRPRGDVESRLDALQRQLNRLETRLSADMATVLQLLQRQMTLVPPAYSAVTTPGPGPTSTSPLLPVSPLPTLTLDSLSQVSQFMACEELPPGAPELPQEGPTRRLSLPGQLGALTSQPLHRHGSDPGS
Sequence of Cytochrome P450 2C9 (P11712 whole entry): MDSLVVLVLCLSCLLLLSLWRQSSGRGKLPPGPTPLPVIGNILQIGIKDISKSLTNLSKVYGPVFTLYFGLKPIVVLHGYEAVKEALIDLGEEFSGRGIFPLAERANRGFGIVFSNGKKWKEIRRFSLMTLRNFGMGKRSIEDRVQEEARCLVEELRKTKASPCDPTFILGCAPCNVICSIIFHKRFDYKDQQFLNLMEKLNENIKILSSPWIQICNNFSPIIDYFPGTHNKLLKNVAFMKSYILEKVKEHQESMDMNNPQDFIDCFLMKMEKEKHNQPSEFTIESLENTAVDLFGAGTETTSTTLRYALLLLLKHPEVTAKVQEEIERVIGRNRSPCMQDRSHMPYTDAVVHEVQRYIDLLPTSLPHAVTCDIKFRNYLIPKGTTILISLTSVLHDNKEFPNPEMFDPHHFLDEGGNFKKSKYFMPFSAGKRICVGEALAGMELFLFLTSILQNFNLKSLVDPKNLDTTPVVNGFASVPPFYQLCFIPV
Sequence of P2Y purinoceptor 12 (Q9H244 whole entry): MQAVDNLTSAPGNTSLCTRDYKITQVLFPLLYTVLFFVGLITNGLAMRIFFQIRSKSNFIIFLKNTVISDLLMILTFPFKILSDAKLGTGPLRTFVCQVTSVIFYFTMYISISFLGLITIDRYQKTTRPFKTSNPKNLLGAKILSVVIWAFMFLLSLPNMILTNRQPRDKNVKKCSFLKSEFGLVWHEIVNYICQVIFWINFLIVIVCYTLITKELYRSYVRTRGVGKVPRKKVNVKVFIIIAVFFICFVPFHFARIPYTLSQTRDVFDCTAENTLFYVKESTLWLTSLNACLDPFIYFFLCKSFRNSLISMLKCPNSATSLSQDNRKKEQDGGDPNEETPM
T1 sequence (P08684 whole entry): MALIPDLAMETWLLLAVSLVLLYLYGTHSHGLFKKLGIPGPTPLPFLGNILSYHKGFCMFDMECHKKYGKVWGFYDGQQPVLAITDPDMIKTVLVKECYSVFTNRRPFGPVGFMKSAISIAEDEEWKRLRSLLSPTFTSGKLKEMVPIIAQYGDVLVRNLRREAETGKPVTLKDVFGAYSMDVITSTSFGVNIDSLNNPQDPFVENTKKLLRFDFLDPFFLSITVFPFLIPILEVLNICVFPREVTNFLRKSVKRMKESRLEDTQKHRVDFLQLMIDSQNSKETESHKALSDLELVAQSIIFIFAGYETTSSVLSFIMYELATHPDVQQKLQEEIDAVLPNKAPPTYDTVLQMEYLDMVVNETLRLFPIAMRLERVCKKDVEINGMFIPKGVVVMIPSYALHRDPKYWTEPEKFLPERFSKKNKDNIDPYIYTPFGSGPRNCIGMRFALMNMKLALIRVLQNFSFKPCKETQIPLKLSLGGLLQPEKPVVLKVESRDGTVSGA
Sequence of Cytochrome P450 2D6 (P10635 whole entry): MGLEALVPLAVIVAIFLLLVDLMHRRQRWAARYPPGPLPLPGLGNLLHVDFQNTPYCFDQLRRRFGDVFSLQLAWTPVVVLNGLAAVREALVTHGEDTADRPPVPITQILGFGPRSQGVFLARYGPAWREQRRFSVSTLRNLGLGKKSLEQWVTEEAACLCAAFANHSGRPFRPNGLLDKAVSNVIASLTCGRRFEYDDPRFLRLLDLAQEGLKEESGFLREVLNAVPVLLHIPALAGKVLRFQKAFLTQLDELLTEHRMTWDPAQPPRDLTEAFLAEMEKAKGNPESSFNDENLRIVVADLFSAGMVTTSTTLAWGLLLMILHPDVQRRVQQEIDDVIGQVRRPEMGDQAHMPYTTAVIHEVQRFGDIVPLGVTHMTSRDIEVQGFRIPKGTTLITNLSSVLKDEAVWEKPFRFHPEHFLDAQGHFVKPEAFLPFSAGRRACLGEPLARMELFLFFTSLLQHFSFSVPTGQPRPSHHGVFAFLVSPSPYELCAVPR

Compound	solubility [1]	inhibition (INH) (Cytochrome P450 3A4 [2])	Stability (Liver microsome [3])	inhibition (INH) (Cytochrome P450 2C9)	IC50 (P2Y purinoceptor 12)	inhibition (INH) (Cytochrome P450 3A4 [4])	Stability (Liver microsome [5])	inhibition (INH) (Cytochrome P450 2D6)	Activity (Platelet [6])	inhibition (INH) [7]	solubility [8]	Activity (Platelet [9])	Ratio IC50 [10]	IC50 (Platelet [11]; Homo sapiens, Platelet, Plasma)	Activity (Platelet [12])	fraction unbound [13]	IC50 (Platelet [11]; platelet)
CCOC(=O)N1CCN(C(=O)[C@H](CCC(=O)O)NC(=O)c2cc(-c3ccsc3)nc(-c3ccccc3)n2)CC1	soluble	Not Active	Stable	Not Active	11 nM	Not Active	Stable	Not Active	>60%	Not Active	soluble	>30%					
CCOC(=O)N1CCN(C(=O)[C@H](CCC(=O)O)NC(=O)c2cc(NS(=O)(=O)CC)nc(-c3ccccc3)n2)CC1	soluble	Not Active	Stable	Not Active	142 nM	Not Active	Stable	Not Active	>60%	Not Active	soluble	>30%					
CCOC(=O)N1CCN(C(=O)[C@H](CCC(=O)O)NC(=O)c2cc(-c3ccncc3)nc(-c3ccccc3)n2)CC1	soluble	Not Active	Stable	Not Active	53 nM	Not Active	Stable	Not Active	>60%	Not Active	soluble	>30%					
CCOC(=O)N1CCN(C(=O)[C@H](CCC(=O)O)NC(=O)c2cc(NCCC(=O)O)nc(-c3ccccc3)n2)CC1	soluble	Not Active	Stable	Not Active	198 nM	Not Active	Stable	Not Active	>60%	Not Active	soluble	>30%					
CCOC(=O)N1CCN(C(=O)[C@H](CCC(=O)O)NC(=O)c2cc(-c3ccccc3)nc(-c3ccccc3)n2)CC1	soluble	Not Active	Stable	Not Active	64 nM	Not Active	Stable	Not Active	>60%	Not Active	soluble	>30%					
CCOC(=O)N1CCN(C(=O)[C@H](CCC(=O)O)NC(=O)c2cc(C(C)C)nc(-c3ccccc3)n2)CC1	soluble	Not Active	Stable	Not Active	52 nM	Not Active	Stable	Not Active	>60%	Not Active	soluble	>30%	22	1140 nM			
CCOC(=O)N1CCN(C(=O)[C@H](CCC(=O)O)NC(=O)c2cc(CCCO)nc(-c3ccccc3)n2)CC1	soluble	Not Active	Stable	Not Active	218 nM	Not Active	Stable	Not Active	<30%	Not Active	soluble		1.2	264 nM	<70%	0.128	
CCOC(=O)N1CCN(C(=O)[C@H](CCC(=O)O)NC(=O)c2cc(Nc3ccccc3)nc(-c3ccccc3)n2)CC1	soluble	Not Active	Stable	Not Active	177 nM	Not Active	Stable	Not Active	>60%	Not Active	soluble	>30%					
CCOC(=O)N1CCN(C(=O)[C@H](CCC(=O)O)NC(=O)c2cc([C@H]3C[C@@H]3COC)nc(-c3ccccc3)n2)CC1					15 nM								5.8			0.034	87 nM
CCCNc1cc(C(=O)N[C@@H](CCC(=O)O)C(=O)N2CCN(C(=O)OCC)CC2)nc(-c2ccccc2)n1	soluble	Not Active	Stable	Not Active	162 nM	Not Active	Stable	Not Active		Not Active	soluble		24	3820 nM		0.015	
CCOC(=O)N1CCN(C(=O)[C@H](CCC(=O)O)NC(=O)c2cc(NC(=O)C3CCCCC3)nc(-c3ccccc3)n2)CC1	soluble	Not Active	Stable	Not Active	219 nM	Not Active	Stable	Not Active	>60%	Not Active	soluble	>30%					
CCOC(=O)N1CCN(C(=O)[C@H](CCC(=O)O)NC(=O)c2cc(N[C@@H]3CCOC3)nc(-c3ccccc3)n2)CC1	soluble	Not Active	Stable	Not Active	25 nM	Not Active	Stable	Not Active	<30%	Not Active	soluble		2.3	58 nM	<70%	0.085	
CCOC(=O)N1CCN(C(=O)[C@H](CCC(=O)O)NC(=O)c2cc(C3CC3)nc(-c3ccccc3)n2)CC1	soluble	Not Active	Stable	Not Active	59.5 nM	Not Active	Stable	Not Active		Not Active	soluble		54	3230 nM		0.003	
CCOC(=O)N1CCN(C(=O)[C@H](CCC(=O)O)NC(=O)c2cc(C(C)(C)C)nc(-c3ccccc3)n2)CC1	soluble	Not Active	Stable	Not Active	36 nM	Not Active	Stable	Not Active	>60%	Not Active	soluble	>30%	57	2050 nM			
CCCCc1cc(C(=O)N[C@@H](CCC(=O)O)C(=O)N2CCN(C(=O)OCC)CC2)nc(-c2ccccc2)n1	soluble	Not Active	Stable	Not Active		Not Active	Stable	Not Active	>60%	Not Active	soluble	>30%	20	1930 nM		0.007	
